ABCB1 inh: ABCB1 efflux pump inhibitors, primary screen, cell-based, multiplex, flow cytometry, ABCG2 counter-screen; CCRF-Adr cells, JC-1 efflux; 0.067% of 190,000 active; AID 1326, 2008; inhibition, % at 6.6 µM; in the data active means inhibition above about 40%;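 further: 0% = vehicle and 100% = reference inhibitor; higher value means more JC-1 retained so stronger ABCB1 efflux block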
Target sequence (P08183 whole entry, looked up): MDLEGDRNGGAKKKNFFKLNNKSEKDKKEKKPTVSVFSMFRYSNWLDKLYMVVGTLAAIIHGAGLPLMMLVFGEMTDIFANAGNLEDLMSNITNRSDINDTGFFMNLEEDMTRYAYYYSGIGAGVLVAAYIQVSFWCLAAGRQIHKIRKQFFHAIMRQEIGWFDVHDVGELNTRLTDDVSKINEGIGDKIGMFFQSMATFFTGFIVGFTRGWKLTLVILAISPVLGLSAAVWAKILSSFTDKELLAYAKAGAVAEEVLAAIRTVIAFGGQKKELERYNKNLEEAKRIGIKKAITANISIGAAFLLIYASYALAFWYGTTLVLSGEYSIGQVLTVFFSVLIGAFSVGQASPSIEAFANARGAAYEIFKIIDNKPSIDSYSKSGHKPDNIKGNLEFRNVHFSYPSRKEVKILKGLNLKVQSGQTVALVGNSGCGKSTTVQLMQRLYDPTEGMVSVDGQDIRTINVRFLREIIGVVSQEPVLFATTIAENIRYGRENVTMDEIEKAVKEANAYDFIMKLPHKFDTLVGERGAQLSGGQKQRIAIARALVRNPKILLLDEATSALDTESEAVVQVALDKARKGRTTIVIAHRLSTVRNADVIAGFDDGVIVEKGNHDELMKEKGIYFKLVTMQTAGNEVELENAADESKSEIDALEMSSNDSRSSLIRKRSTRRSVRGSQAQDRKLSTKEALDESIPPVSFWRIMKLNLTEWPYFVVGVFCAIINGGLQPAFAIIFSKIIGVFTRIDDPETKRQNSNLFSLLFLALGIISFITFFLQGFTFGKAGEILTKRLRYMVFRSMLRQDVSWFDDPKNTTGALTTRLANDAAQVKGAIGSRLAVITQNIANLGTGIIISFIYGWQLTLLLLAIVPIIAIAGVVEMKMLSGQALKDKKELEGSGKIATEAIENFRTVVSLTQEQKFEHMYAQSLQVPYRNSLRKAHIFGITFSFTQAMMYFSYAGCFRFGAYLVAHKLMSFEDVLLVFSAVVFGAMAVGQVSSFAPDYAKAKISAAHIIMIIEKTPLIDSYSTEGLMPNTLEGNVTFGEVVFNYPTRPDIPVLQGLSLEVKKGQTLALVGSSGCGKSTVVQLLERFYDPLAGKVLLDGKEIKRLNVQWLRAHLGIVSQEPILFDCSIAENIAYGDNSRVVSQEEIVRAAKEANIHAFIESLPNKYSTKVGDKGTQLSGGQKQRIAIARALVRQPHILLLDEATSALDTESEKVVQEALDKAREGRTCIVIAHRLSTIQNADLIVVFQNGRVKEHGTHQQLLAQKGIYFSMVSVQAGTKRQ
MEKK2mut PB1 HTS: MEK5 binding signal on mutant MEKK2 PB1, primary screen, biochemical, multiplex bead flow cytometry, Alexa488-MEK5. Alexa488-MEK5 binding to MEKK2 mutant. percent response, % at 10 µM. 0.35% of 290,000 active. AID 1530, 2009; in the data active means percent response above about 24%, passing the limit was not always enough
MEKK2 WT-MEK5: modulators of MEK5 binding to wildtype MEKK2, primary screen, biochemical, multiplex bead flow cytometry, Alexa488-MEK5 | Mitogen-activated protein kinase kinase kinase 2 (Homo sapiens), Q9Y2U5 | Alexa488-MEK5 binding to MEKK2 WT; actives lie on both sides | binding response (% of control), % at 10 µM | 1.1% of 290,000 active; in the data active means binding response below about 67% or above about 130%
ABCG2 block: ABCG2 efflux pump inhibitors, primary screen, multiplex with ABCB1, IgMXP3 cells, flow cytometry; 0.1% of 190,000 active; JC-1 efflux; inhibition, % at 6.6 µM; Broad substrate specificity ATP-binding cassette transporter ABCG2 (Homo sapiens), Q9UNQ0;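 active means inhibition above 80%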;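 further: 0% = DMSO and 100% = nicardipine control wells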
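Measure – % inhibition of efflux relative to nicardipine and DMSO · Test system – ABCG2 IgMXP3 and barcoded ABCB1 CCRF-Adr cell mix · Control set – nicardipine as high control, DMSO as low control · Compound – one concentration, 6.6 µM final · Signal – flow cytometry of retained JC-1 fluorescence · Timing – 10 min exposure at 25 °C with rotation, no wash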
MEKK3 PB1 HTS: modulators of MEKK3-MEK5 PB1 binding, primary screen, biochemical, wildtype MEKK3, multiplex bead flow cytometry, Alexa488-MEK5; AID 1529, 2009; 1.4% of 290,000 active; bead-based flow cytometry, Alexa488-MEK5 binding to MEKK3; actives lie on both sides; 0 = blocked by unlabeled MEK5, 100 = vehicle; binding response (% of control), % at 10 µM;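 active means binding response more than 3 SD above or below the average of its plate-row segment, actives on both sides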;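 further: Alexa488 bead fluorescence after subtracting the streptavidin-only scavenger bead signal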
MEKK2wt confirm: modulators of MEK5 binding to wildtype MEKK2, confirmation, biochemical, single concentration, multiplex bead flow cytometry; shares compounds with MEKK3 PB1 HTS; Alexa488-MEK5 binding to MEKK2 WT; actives lie on both sides; binding response (% of control), % at 10 µM; 2.4% of 5,900 active; in the data active means binding response below about 16% or above about 210%; inactive means in between
MEKK2mut confirm: mutant MEKK2 PB1-MEK5 binding signal retest – biochemical, single concentration, multiplex bead flow cytometry, confirmation; shares compounds with MEKK3 PB1 HTS; 2% of 5,900 active; percent response, % at 10 µM; AID 1893, 2009; Alexa488-MEK5 binding to MEKK2 mutant; in the data active means percent response mostly above about 71%, no sharp cut-off; inactive means mostly below about 38%;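 further: higher means compound restores mutant binding toward wildtype level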
MEKK3 confirm: MEKK3 wild-type PB1 binding to MEK5, inhibitors, confirmation, biochemical, bead multiplex flow cytometry, single concentration, wildtype; shares compounds with MEKK3 PB1 HTS; Alexa488-MEK5 binding to MEKK3; stronger effect = lower value; binding response (% of control), % at 10 µM; 1.8% of 5,900 active; AID 1894, 2009;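 active means binding response below 72% of control, or above a set upper limit, though filed actives all read lower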;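 further: 100% = DMSO only wells and 0% = binding blocked by excess unlabeled MEK5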
* hit, by the source's call; · = no result given; [ ] = dose if it differs, or a comment. Only some compounds are listed: those with a hit (about 2.3% of all), similar ones and a draw of the others.

SMILES	ABCB1 inh	MEKK2mut PB1 HTS	MEKK2 WT-MEK5	ABCG2 block	MEKK3 PB1 HTS	MEKK2wt confirm	MEKK2mut confirm	MEKK3 confirm
CCOc1ccccc1NC(=O)C(OC(=O)c1ccc(O)cc1)c1ccccc1 (configuration not stated)	1	-1	96	23	94	·	·	·
Cc1ccc(Nc2nc(NCCCN3CCOCC3)nc(N)c2[N+](=O)[O-])cc1C	4	21	148*	25	106	131	15	102
O=C(NCC1COc2ccccc2O1)c1ccc(Br)s1 (configuration not stated)	·	2	100	·	102	·	·	·
COc1ccc(/C=N/n2cnc3c([nH]c4ccc(C)cc43)c2=O)cc1CN1CCCC1	·	36	159*	·	132*	122	16	101
CN(C)CCCN(C(=O)COc1ccc(Cl)cc1)c1nc2cc3c(cc2s1)OCO3	·	35*	179*	·	107	176	41	109
COCCN1CCC(CNCc2cn(-c3cc(C)ccc3C)nc2-c2ccccc2)C1 (configuration not stated)	1	9	163*	4	107	173	41	111
O=c1[nH]ncc(NCc2ccc(Cl)cc2)c1Cl	0	0	107	0	132*	99	-4	101
COc1cc(NC(=O)C2CC(c3ccccc3Cl)=NO2)cc(OC)c1OC (configuration not stated)	·	7	105	·	101	·	·	·
CCOC(=O)N1CCN(S(=O)(=O)c2ccc(C(=O)N(CCN(C)C)c3nc4ccc(CC)cc4s3)cc2)CC1	·	16	136*	·	106	138	15	102
CCOC(=O)c1ccc(N/C=C\C(=O)c2cccc(OC)c2)cc1	0	1	114	9	201*	107	6	103
O=C(CCCN1C(=O)c2ccccc2C1=O)N1CCc2ccccc2C1	1	-5	99	11	99	·	·	·
CC(C)c1ccc(C(C(=O)NC2CCCCC2)N(C(=O)c2csnn2)C2CC2)cc1 (configuration not stated)	·	1	93	·	94	·	·	·
CC(C)(C)c1ccccc1NC(=O)N1CCNC(=O)C1CC(=O)Nc1ccc(F)cc1 (configuration not stated)	·	0	91	·	94	·	·	·
Fc1cnc(N2CCOCC2)nc1N1CCOCC1	0	0	99	6	100	·	·	·
O=C(Nc1cccc([N+](=O)[O-])c1)NC1CCCCCCC1	·	9	111	·	107	·	·	·
Cc1nnc(SCC(=O)NNC(=O)COc2ccc(Cl)cc2)n1C	·	4	101	·	96	·	·	·
COc1ccccc1NC(=O)N1CCOCC1	·	2	98	·	102	·	·	·
COc1ccc2c(c1)c(/C=N/Nc1nc3ccccc3[nH]1)c(C)n2C	·	51*	164*	·	103	165	41	107
CN(C)CCCN(C(=O)/C=C/c1cccs1)c1nc2ccc(F)cc2s1	2	30	152*	16	107	149	30	108
COc1ccc(C(CCN2CCCC2)c2c(O)cc(OC)cc2OC)cc1 (configuration not stated)	·	9	149*	·	117	158	31	108
CN(C)c1ccc(NC(=O)CSc2nc3ccccc3c(=O)n2C2CCCCC2)cc1	2	-3	97	6	101	·	·	·
COc1ccc(OC)c(NC(=O)c2cccc(C)c2[N+](=O)[O-])c1	-1	-4	96	5	101	·	·	·
CC1CCC(C(C)C)C(OCC[N+](C)(C)C)C1 (configuration not stated)	0	1	111	2	143*	101	0	102
CCC(=O)NCCn1c(C)cc2ccccc21	0	4	107	0	99	·	·	·
CN(CCCN1c2ccccc2CCc2ccccc21)CC(=O)c1ccc(Cl)cc1	·	18	165*	·	107	130	16	96
SMILES	ABCB1 inh	MEKK2mut PB1 HTS	MEKK2 WT-MEK5	ABCG2 block	MEKK3 PB1 HTS	MEKK2wt confirm	MEKK2mut confirm	MEKK3 confirm
COc1ccc(NC(=O)c2cncn2-c2ccccc2)cc1	·	-5	95	·	101	·	·	·
CCc1ccccc1N1CC(C(=O)Nc2nccs2)CC1=O (configuration not stated)	·	-2	102	·	101	·	·	·
CC(C)c1nnc(NC(=O)C2CCCN2C(=O)Nc2ccccc2F)s1 (configuration not stated)	1	7	129	2	151*	100	-3	100
COc1ccc(N(C(=O)c2snc(C(N)=O)c2N)C(C(=O)NCC2CCCO2)c2ccc3ncccc3c2)cc1OC (configuration not stated)	·	17	118	·	119	·	·	·
Cc1ccc2nc(-c3ccc(NC(=O)CN4CCN(c5ccccn5)CC4)cc3)sc2c1	·	27	121	·	130*	96	-2	103
Cc1ccccc1-n1c(O)c(/C=N/N2CCCCC2c2cccnc2)c(=O)[nH]c1=O (configuration not stated)	0	0	105	2	173*	104	3	101
CCOC(=O)NC(=O)CSc1nnnn1-c1ccc(Cl)cc1	1	-1	99	45	99	·	·	·
CN(C)S(=O)(=O)c1cccc(NC(=O)CSc2nc3ccccc3n2-c2ccccc2)c1	1	-1	110	2	153*	104	-3	104

Source: PubChem BioAssay
